The list is not random: actives were taken first. Their share in the collection is about 4.5%.
AHR activator: activators of human aryl hydrocarbon receptor. P35869. AHR-responsive luciferase reporter cells, luminescence. activation, % at 5 µM. 320,000 tested, 2.5% active. AID 2796; in the data active means activation above about 47%
STAT1 activator: STAT1 signaling activation | activation (% of control), % at 5.5 µM | AID 932 | NIH 3T3 STAT1-luciferase reporter, IFN-gamma, luminescence; 100% = IFN-gamma alone, no compound | 200,000 tested, 2.6% active;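 active means activation above the screen-wide mean activation plus 3 SD, cut at about 130% in these data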
PERK inh: human PERK inhibition, primary cell-based screen. CHO PERK-DD fusion, SEAP luminescence translation reporter. inhibition, % at 5.6 µM. 220,000 tested, 0.17% active;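 active means inhibition above the mean inhibition of all tested compounds plus 3 SD, set separately per screening campaign, cut at about 2.9% in these data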;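 further: PERK kinase domain activated by AP20187 dimerizer at 100 nM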
NF-kB neuron act: compounds increasing NF-kB expression in human neuronal cells. fold change at 12.5 µM. NF-kB reporter expression; stronger effect = higher value. AID 1239. 190,000 tested, 1.6% active; in the data active means fold change above about 3.3
APP 5'UTR act: APP 5'UTR luciferase reporter activation | SH-SY5Y APP 5'UTR luciferase reporter, luminescence; zero percent = DMSO vehicle wells | activation, % at 2 µM | 190,000 tested, 1% active;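 active means activation above a set limit, based on mean plus 3 SD of controls, cut at about 140% in these data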
MDM2 E3 inh: Mdm2 E3 ligase (human) inhibition | AID 1230 | cell-based MDM2 ubiquitination luciferase reporter, 2 h; 0 = plate control, 100 = twice control, blank-subtracted | signal enhancement, % at 5 µM | 210,000 tested, 0.11% active | Q00987;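 active means signal enhancement of 30% or more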;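 further: luminescence tracks abundance of the self-degrading MDM2-luciferase fusion protein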
Target sequence (Q00987 whole entry, looked up, the tested form may be a part): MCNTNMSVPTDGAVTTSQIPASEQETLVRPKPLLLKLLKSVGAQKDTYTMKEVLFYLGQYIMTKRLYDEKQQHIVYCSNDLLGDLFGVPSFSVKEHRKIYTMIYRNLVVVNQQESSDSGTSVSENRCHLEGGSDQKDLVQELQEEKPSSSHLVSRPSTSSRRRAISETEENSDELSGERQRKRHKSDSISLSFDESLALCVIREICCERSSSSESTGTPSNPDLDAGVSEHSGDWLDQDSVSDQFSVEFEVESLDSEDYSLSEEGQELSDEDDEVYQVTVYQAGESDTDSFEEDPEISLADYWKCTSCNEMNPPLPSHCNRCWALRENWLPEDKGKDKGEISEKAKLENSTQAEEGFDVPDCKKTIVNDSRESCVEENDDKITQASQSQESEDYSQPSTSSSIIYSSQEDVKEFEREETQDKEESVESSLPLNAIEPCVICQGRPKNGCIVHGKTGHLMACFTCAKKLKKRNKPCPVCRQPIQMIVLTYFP
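Material: stable MDM2–luciferase fusion reporter cells / Quantity: 2000 cells/well / Dosing: single 5 µM compound dose, 0.2% final DMSO / Buffer or medium: DMEM / Schedule: 4 h cell settling then 2 h compound exposure, 37 °C / Detection: luminescence with SteadyLite reagent, 15 min at room temperature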
Numbers stand for hits.

What do the screens show for `Oc1ccccc1/C=C/c1noc(-c2ccccc2O)n1`?
AHR activator: 66.1; STAT1 activator: inactive; PERK inh: inactive; NF-kB neuron act: inactive; APP 5'UTR act: inactive; MDM2 E3 inh: inactive

Results for CCCCc1ccc(NC(=O)CSc2nc(=O)n(CCN(CC)CC)c3c2CCC3)cc1 ?
AHR activator: inactive

What do the screens show for `CC(=O)Nc1ccc(NC(=O)c2sc(-c3ccccc3)nc2C)cc1`?
AHR activator: inactive

What do the screens show for `COc1ccc(-n2cnc3cc(C(=O)NCCN4CCOCC4)ccc32)cc1`?
AHR activator: inactive; STAT1 activator: inactive; PERK inh: inactive; NF-kB neuron act: inactive; APP 5'UTR act: inactive; MDM2 E3 inh: inactive

Results for Clc1ccc2[nH]c3c(NCC4CCCO4)ncnc3c2c1 (stereo not drawn) ?
AHR activator: 76.2; STAT1 activator: inactive; PERK inh: inactive; NF-kB neuron act: inactive; APP 5'UTR act: inactive; MDM2 E3 inh: inactive

How did COc1ccc(C(C(=O)NCC2CCCO2)N(Cc2cccs2)C(=O)c2snc(C(N)=O)c2N)cc1 (stereo not drawn) do in these assays?
AHR activator: inactive

How did O=c1nc(-c2ccccc2)c2ccccc2[nH]1 do in these assays?
AHR activator: inactive; STAT1 activator: inactive; PERK inh: inactive; NF-kB neuron act: inactive; APP 5'UTR act: inactive; MDM2 E3 inh: inactive

What do the screens show for `CCOC(=O)N1CCN(C(=S)Nc2cc(OC)c(OC)cc2C(=O)OC)CC1`?
AHR activator: inactive; STAT1 activator: inactive; PERK inh: inactive; NF-kB neuron act: inactive; APP 5'UTR act: inactive; MDM2 E3 inh: inactive

What do the screens show for `N/C(=N\OC(=O)c1ccc2c(c1)OCO2)c1ccc([N+](=O)[O-])cc1`?
AHR activator: inactive; STAT1 activator: 129; PERK inh: inactive; NF-kB neuron act: inactive; APP 5'UTR act: inactive; MDM2 E3 inh: inactive

What do the screens show for `COc1ccccc1-c1nnc(NC(=O)C(C)SC2=NCCS2)s1` (stereo not drawn)?
AHR activator: 57.0; STAT1 activator: inactive; PERK inh: inactive; NF-kB neuron act: inactive; APP 5'UTR act: inactive; MDM2 E3 inh: inactive

Results for Cn1ccnc1C(=O)c1ccc(S(=O)(=O)N2CCCC2)cc1 ?
AHR activator: inactive; STAT1 activator: inactive; PERK inh: inactive; NF-kB neuron act: inactive; APP 5'UTR act: inactive; MDM2 E3 inh: inactive

Results for O=C(NC(=S)Nc1ccc2oc(=O)ccc2c1)c1ccccc1F ?
AHR activator: inactive; PERK inh: 3.7; MDM2 E3 inh: inactive

Results for O=C(OCc1nc2ccccc2s1)c1ccc([N+](=O)[O-])o1 ?
AHR activator: inactive

What do the screens show for `CC(=O)c1c(C)[nH]c(C(=O)Nc2ccc(C)c(C)c2)c1C`?
AHR activator: inactive; STAT1 activator: 138.3; PERK inh: inactive; NF-kB neuron act: 3.77; MDM2 E3 inh: inactive

How did CCCCSc1ccc2nc(-c3ccc(C#N)cc3)cn2c1 do in these assays?
AHR activator: inactive; STAT1 activator: 131; PERK inh: inactive; NF-kB neuron act: inactive; APP 5'UTR act: inactive; MDM2 E3 inh: inactive

What do the screens show for `CCN(CC)CCNc1cc(C)c(C#N)c2nc3ccccc3n12`?
AHR activator: 48

Results for CC(O)C(O)C(O)C(O)/C=N/NC(=O)c1ccccc1 (stereo not drawn) ?
AHR activator: inactive; STAT1 activator: 128.8; PERK inh: inactive; NF-kB neuron act: inactive; APP 5'UTR act: inactive; MDM2 E3 inh: inactive

Results for c1ccc(COc2ccc(-c3csnn3)cc2)cc1 ?
AHR activator: inactive; STAT1 activator: 135.7; PERK inh: inactive; NF-kB neuron act: inactive; APP 5'UTR act: inactive; MDM2 E3 inh: inactive

How did N#C/C(=C\Nc1ccc2c(c1)OCCO2)c1nc(-c2ccccc2)cs1 do in these assays?
AHR activator: inactive; STAT1 activator: inactive; PERK inh: inactive; NF-kB neuron act: inactive; APP 5'UTR act: inactive

How did Nc1nc(SCC(=O)Nc2ccccc2C(F)(F)F)[nH]c(=O)c1-c1ccccc1 do in these assays?
AHR activator: inactive; STAT1 activator: inactive; PERK inh: inactive; NF-kB neuron act: inactive; APP 5'UTR act: inactive; MDM2 E3 inh: inactive

Results for Cc1ccc(C(=O)Nc2ncc(Cc3ccccc3)s2)o1 ?
AHR activator: inactive; STAT1 activator: inactive; PERK inh: inactive; NF-kB neuron act: inactive; APP 5'UTR act: 205.3; MDM2 E3 inh: inactive

How did COc1ccc(C2=Nn3c(nnc3-c3ccccn3)SC2)cc1OC do in these assays?
AHR activator: inactive; STAT1 activator: inactive; PERK inh: inactive; NF-kB neuron act: inactive; APP 5'UTR act: inactive; MDM2 E3 inh: inactive

How did O=c1cc(CSc2nc3ccccc3c(=O)[nH]2)c2ccc(O)cc2o1 do in these assays?
STAT1 activator: inactive; PERK inh: inactive; NF-kB neuron act: inactive; APP 5'UTR act: inactive; MDM2 E3 inh: inactive

Results for Cc1cc(N2CCOCC2)n2ncc(-c3ccccc3)c2n1 ?
AHR activator: inactive; STAT1 activator: inactive; PERK inh: inactive; NF-kB neuron act: inactive; APP 5'UTR act: 142; MDM2 E3 inh: inactive

Results for Cc1onc(C(=O)NC(C)c2ccccc2)c1[N+](=O)[O-] (stereo not drawn) ?
AHR activator: inactive; STAT1 activator: inactive; PERK inh: inactive; NF-kB neuron act: inactive; APP 5'UTR act: inactive; MDM2 E3 inh: inactive

How did O/C(=C\c1nc2ccccc2nc1/C=C(\O)c1ccccc1)c1ccccc1 do in these assays?
AHR activator: 70.5; STAT1 activator: 133.6; PERK inh: inactive; NF-kB neuron act: inactive; APP 5'UTR act: inactive; MDM2 E3 inh: inactive

How did CCc1noc(C)c1C(=O)Nc1cc(S(=O)(=O)N2CCOCC2)ccc1N1CCN(CC)CC1 do in these assays?
AHR activator: inactive

Results for Nc1ccc(C#Cc2ccccc2)cc1 ?
AHR activator: inactive; STAT1 activator: 130.4; PERK inh: inactive; NF-kB neuron act: inactive; APP 5'UTR act: inactive; MDM2 E3 inh: inactive

Results for CCCn1c(N)c(N(CCOC)C(=O)CSCC(=O)Nc2cccc(C)c2)c(=O)[nH]c1=O ?
AHR activator: inactive

Results for Cc1ccc(NC(=S)Nc2ccccn2)c(C)c1 ?
AHR activator: inactive; PERK inh: inactive; MDM2 E3 inh: inactive

How did O=C(Nc1ccc(F)cc1)c1ccccc1 do in these assays?
AHR activator: inactive; STAT1 activator: inactive; PERK inh: inactive; NF-kB neuron act: inactive; APP 5'UTR act: inactive; MDM2 E3 inh: inactive

How did CCc1c(C)nc(SCC(=O)c2cccs2)c(C#N)c1C do in these assays?
AHR activator: 94.0; STAT1 activator: 136.4; PERK inh: inactive; NF-kB neuron act: inactive; APP 5'UTR act: inactive; MDM2 E3 inh: inactive

Results for CCOC(=O)c1c(C)[nH]c(C(=O)Nc2ccc(NC(C)=O)cc2)c1C ?
AHR activator: inactive; STAT1 activator: inactive; PERK inh: inactive; NF-kB neuron act: inactive; APP 5'UTR act: inactive; MDM2 E3 inh: inactive

Results for CCC(c1nnnn1CC1CCCO1)N(CCCO)Cc1cc2cccc(C)c2[nH]c1=O (stereo not drawn) ?
AHR activator: inactive; STAT1 activator: inactive; PERK inh: inactive; NF-kB neuron act: inactive; APP 5'UTR act: inactive; MDM2 E3 inh: inactive

Results for Cc1nonc1CC(=O)N1CCCC(C(=O)c2cccc(C(F)(F)F)c2)C1 (stereo not drawn) ?
AHR activator: inactive; STAT1 activator: inactive; PERK inh: inactive; NF-kB neuron act: inactive; APP 5'UTR act: inactive; MDM2 E3 inh: inactive

What do the screens show for `CC(C)Oc1ccc(C(=O)NC2=NCCS2)cc1`?
AHR activator: inactive; STAT1 activator: inactive; PERK inh: inactive; NF-kB neuron act: 8.27; APP 5'UTR act: 153.9; MDM2 E3 inh: inactive

Compound activity deposited in PubChem by several laboratories.
